Activity calls are given as the source filed them. The calls are words filed in the database; no cut-off is given here. Square brackets hold non-standard residues; d marks the D form. Peptide text beside a SMILES is read from it. Dap = NC[C@H](N)C(=O)O
Key:
[1] = target: Melanocortin receptor 4 (Mus musculus) (UniProt P56450); experiment: Agonist activity at mouse melanocortin receptor 4 expressed in HEK293 cells assessed as stimulation of cAMP accumulation at 100 uM incubated for 2 hrs by cAMP Alpha-screen assay relative to control; type: functional, cell-based
Melanocortin receptor 4 (Mus musculus), sequence (P56450 whole entry): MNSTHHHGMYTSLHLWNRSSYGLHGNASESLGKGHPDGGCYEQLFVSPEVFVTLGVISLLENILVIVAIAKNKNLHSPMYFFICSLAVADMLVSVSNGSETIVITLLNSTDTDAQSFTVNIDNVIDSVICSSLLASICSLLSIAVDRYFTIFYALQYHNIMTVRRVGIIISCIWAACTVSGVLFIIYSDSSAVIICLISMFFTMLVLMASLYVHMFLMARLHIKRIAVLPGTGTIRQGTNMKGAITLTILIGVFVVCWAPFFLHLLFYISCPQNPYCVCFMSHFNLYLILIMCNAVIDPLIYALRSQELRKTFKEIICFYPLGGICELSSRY

Melanocortin receptor 4 [2] = target: T1, Melanocortin receptor 4 (Mus musculus, UniProt P56450); experiment: Antagonist activity at mouse melanocortin receptor 4 expressed in HEK293 cells assessed as inhibition of NDP-MSH-induced cAMP accumulation incubated for 2 hrs by cAMP Alpha-screen assay based Schild analysis; type: functional, cell-based; settings: read-out: pA2 (converted)
T1 sequence (P56450 whole entry): as above

Melanocortin receptor 4 [3] = target: T2, Melanocortin receptor 4 (Homo sapiens, UniProt P32245); experiment: Ratio of IC50 for MDE6-82-1c to IC50 for test compound for displacement of [125I]-NDP-MSH from human melanocortin receptor 4 […] incubated for 1 hr by automatic gamma counting method; type: cell membranes
T2 sequence (P32245 whole entry): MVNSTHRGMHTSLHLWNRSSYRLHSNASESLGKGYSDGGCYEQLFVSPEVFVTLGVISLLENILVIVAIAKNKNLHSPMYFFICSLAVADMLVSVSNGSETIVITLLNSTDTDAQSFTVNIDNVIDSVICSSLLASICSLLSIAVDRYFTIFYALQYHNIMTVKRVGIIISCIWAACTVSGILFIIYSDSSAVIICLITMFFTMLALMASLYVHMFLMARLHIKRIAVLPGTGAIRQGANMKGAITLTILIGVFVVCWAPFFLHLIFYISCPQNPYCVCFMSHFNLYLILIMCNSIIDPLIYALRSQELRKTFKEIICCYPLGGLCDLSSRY

Melanocortin receptor 5 [4] = target: T3, Melanocortin receptor 5 (Mus musculus, UniProt P41149); experiment: Agonist activity at mouse melanocortin receptor 5 expressed in HEK293 cells assessed as stimulation of cAMP accumulation incubated for 2 hrs by cAMP Alpha-screen assay; type: functional, cell-based
T3 sequence (P41149 whole entry): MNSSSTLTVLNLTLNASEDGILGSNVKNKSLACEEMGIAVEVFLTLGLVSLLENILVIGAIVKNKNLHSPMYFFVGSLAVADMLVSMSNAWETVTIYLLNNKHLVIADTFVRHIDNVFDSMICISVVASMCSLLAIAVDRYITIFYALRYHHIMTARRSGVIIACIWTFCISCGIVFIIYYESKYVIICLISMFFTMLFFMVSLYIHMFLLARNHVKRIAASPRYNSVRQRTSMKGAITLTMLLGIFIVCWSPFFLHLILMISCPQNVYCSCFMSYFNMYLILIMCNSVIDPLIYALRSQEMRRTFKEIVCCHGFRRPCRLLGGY

[5] = target: Melanocyte-stimulating hormone receptor (Mus musculus) (UniProt Q01727); experiment: Ratio of IC50 for MDE6-82-1c to IC50 for test compound for displacement of [125I]-NDP-MSH from mouse melanocortin receptor 1 […] incubated for 1 hr by automatic gamma counting method
Melanocyte-stimulating hormone receptor (Mus musculus), sequence (Q01727 whole entry, looked up): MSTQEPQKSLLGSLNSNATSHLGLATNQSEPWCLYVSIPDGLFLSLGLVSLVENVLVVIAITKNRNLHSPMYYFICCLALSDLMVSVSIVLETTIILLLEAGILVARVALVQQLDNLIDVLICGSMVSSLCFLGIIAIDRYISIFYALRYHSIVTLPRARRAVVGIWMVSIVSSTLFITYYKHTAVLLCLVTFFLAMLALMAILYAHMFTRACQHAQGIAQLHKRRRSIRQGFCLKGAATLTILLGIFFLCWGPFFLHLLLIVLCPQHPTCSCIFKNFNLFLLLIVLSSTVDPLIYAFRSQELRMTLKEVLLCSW

[6] = target: Melanocortin receptor 3 (Mus musculus) (UniProt P33033); experiment: Agonist activity at mouse melanocortin receptor 3 expressed in HEK293 cells assessed as stimulation of cAMP accumulation at 100 uM incubated for 2 hrs by cAMP Alpha-screen assay relative to control; type: functional, cell-based
Melanocortin receptor 3 (Mus musculus), sequence (P33033 whole entry): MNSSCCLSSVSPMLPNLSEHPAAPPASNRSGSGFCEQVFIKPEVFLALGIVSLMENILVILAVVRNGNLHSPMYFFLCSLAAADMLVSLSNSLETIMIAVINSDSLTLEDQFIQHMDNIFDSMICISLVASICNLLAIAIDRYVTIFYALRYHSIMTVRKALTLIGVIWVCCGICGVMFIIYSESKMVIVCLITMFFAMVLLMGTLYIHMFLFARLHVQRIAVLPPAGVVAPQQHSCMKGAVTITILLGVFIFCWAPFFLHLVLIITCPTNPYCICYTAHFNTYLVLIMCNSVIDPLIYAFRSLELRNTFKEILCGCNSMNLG

[7] = target: Melanocortin receptor 3 (Mus musculus) (UniProt P33033); experiment: Ratio of IC50 for MDE6-82-1c to IC50 for test compound for displacement of [125I]-NDP-MSH from mouse melanocortin receptor 3 expressed in HEK293 cell mebranes incubated for 1 hr by automatic gamma counting method
How it was run: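 Whole stably transfected HEK293 cells (>90% confluent) incubated 1 h at 37°C, 5% CO2, in DMEM with 0.1% BSA. […] Cells washed, lysed with NaOH/Triton X-100, and counted by gamma counter. Specific binding normalized to nonradioactive NDP-MSH. IC50 from duplicates in two experiments (mean ± SD). Fold difference taken against the Dap-containing parent control.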

Melanocortin receptor 3 [8] = target: T4, Melanocortin receptor 3 (Mus musculus, UniProt P33033); experiment: Antagonist activity at mouse melanocortin receptor 3 expressed in HEK293 cells assessed as inhibition of NDP-MSH-induced cAMP accumulation incubated for 2 hrs by cAMP Alpha-screen assay based Schild analysis; type: functional, cell-based; settings: read-out: pA2 (converted)
T4 sequence (P33033 whole entry): as above
How it was run: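 NDP-MSH (10−6 to 10−12) plus antagonist at 10,000, 5,000, 1,000 and 500 nM, 2 h dark at room temperature. AlphaScreen cAMP read after lysis/bead step 2 h. Schild pA2; duplicates, at least three independent experiments.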

Melanocortin receptor 4 [9] = target: T2, Melanocortin receptor 4; experiment: Antagonist activity at human melanocortin receptor 4 expressed in HEK293 cells assessed as inhibition of NDP-MSH-induced cAMP accumulation incubated for 2 hrs by cAMP Alpha-screen assay based Schild analysis; type: functional, cell-based; settings: read-out: pA2 (converted)
Melanocortin receptor 5 [10] = target: T3, Melanocortin receptor 5; experiment: Displacement of [125I]-NDP-MSH from mouse melanocortin receptor 5 expressed in HEK293 cell mebranes incubated for 1 hr by automatic gamma counting method; type: cell-based
Melanocortin receptor 4 [11] = target: T2, Melanocortin receptor 4; experiment: Inverse agonist activity at human melanocortin receptor 4 expressed in HEK293 cells assessed as inhibition of basal cAMP accumulation incubated for 2 hrs by cAMP Alpha-screen assay; type: functional, cell-based
How it was run: (§1)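 AlphaScreen cAMP assay in stably transfected HEK293 cells, with 10,000 cells/well in IBMX-containing HBSS/HEPES buffer pH 7.4. Peptide alone, up to 100 μM, 2 h at room temperature in the dark, then 2 h lysis/detection. Inverse agonism taken as percent decrease of cAMP from basal, relative to maximal NDP-MSH signal, at 100 μM. Duplicates, three independent experiments.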

[12] = target: Melanocortin receptor 4 (Mus musculus) (UniProt P56450); experiment: Ratio of IC50 for MDE6-82-1c to IC50 for test compound for displacement of [125I]-NDP-MSH from mouse melanocortin receptor 4 […] incubated for 1 hr by automatic gamma counting method
[13] = target: Melanocortin receptor 5 (Mus musculus) (UniProt P41149); experiment: Ratio of IC50 for MDE6-82-1c to IC50 for test compound for displacement of [125I]-NDP-MSH from mouse melanocortin receptor 5 […] incubated for 1 hr by automatic gamma counting method
Melanocortin receptor 5 (Mus musculus), sequence (P41149 whole entry): as the sequence (P41149 whole entry) above

Melanocortin receptor 4 [14] = target: T1, Melanocortin receptor 4; experiment: Agonist activity at mouse melanocortin receptor 4 expressed in HEK293 cells assessed as stimulation of cAMP accumulation incubated for 2 hrs by cAMP Alpha-screen assay; type: functional, cell-based
Melanocortin receptor 3 [15] = target: T4, Melanocortin receptor 3; experiment: Agonist activity at mouse melanocortin receptor 3 expressed in HEK293 cells assessed as stimulation of cAMP accumulation incubated for 2 hrs by cAMP Alpha-screen assay; type: functional, cell-based
[16] = target: Melanocyte-stimulating hormone receptor (Mus musculus) (UniProt Q01727); experiment: Agonist activity at mouse melanocortin receptor 1 expressed in HEK293 cells assessed as stimulation of cAMP accumulation at 100 uM incubated for 2 hrs by cAMP Alpha-screen assay relative to control; type: functional, cell-based
[17] = target: Melanocortin receptor 3 (Mus musculus) (UniProt P33033); experiment: Ratio of IC50 for MDE6-82-3c to IC50 for test compound for displacement of [125I]-NDP-MSH from mouse melanocortin receptor 3 expressed in HEK293 cell mebranes incubated for 1 hr by automatic gamma counting method
How it was run: (§2)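 Cells washed, lysed 10 min with 0.1 M NaOH/1% Triton X-100, then gamma-counted. Specific binding defined with unlabelled NDP-MSH and normalized to it. Duplicate wells, two experiments. IC50 by non-linear fit. Fold difference taken relative to the Asn-parent macrocycle control.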

[18] = target: Melanocortin receptor 4 (Mus musculus) (UniProt P56450); experiment: Ratio of IC50 for MDE6-82-3c to IC50 for test compound for displacement of [125I]-NDP-MSH from mouse melanocortin receptor 4 expressed in HEK293 cell mebranes incubated for 1 hr by automatic gamma counting method; how it was run: as §2
Melanocortin receptor 4 [19] = target: T2, Melanocortin receptor 4; experiment: Ratio of IC50 for MDE6-82-3c to IC50 for test compound for displacement of [125I]-NDP-MSH from human melanocortin receptor 4 expressed in HEK293 cell membranes incubated for 1 hr by automatic gamma counting method; how it was run: as §2
[20] = target: Melanocyte-stimulating hormone receptor (Mus musculus) (UniProt Q01727); experiment: Ratio of IC50 for MDE6-82-3c to IC50 for test compound for displacement of [125I]-NDP-MSH from mouse melanocortin receptor 1 expressed in HEK293 cell mebranes incubated for 1 hr by automatic gamma counting method; how it was run: as §2
[21] = target: Melanocortin receptor 5 (Mus musculus) (UniProt P41149); experiment: Ratio of IC50 for MDE6-82-3c to IC50 for test compound for displacement of [125I]-NDP-MSH from mouse melanocortin receptor 5 expressed in HEK293 cell mebranes incubated for 1 hr by automatic gamma counting method; how it was run: as §2
[22] = target: Melanocortin receptor 5 (Mus musculus) (UniProt P41149); experiment: Inverse agonist activity at mouse melanocortin receptor 5 expressed in HEK293 cells assessed as inhibition of basal cAMP accumulation at 100 uM incubated for 2 hrs by cAMP Alpha-screen assay relative to control; type: functional, cell-based; how it was run: as §1
Melanocortin receptor 3 [23] = target: T4, Melanocortin receptor 3; experiment: Displacement of [125I]-NDP-MSH from mouse melanocortin receptor 3 expressed in HEK293 cell mebranes incubated for 1 hr by automatic gamma counting method; type: cell-based
[24] = target: T5, Melanocyte-stimulating hormone receptor (Mus musculus, UniProt Q01727); experiment: Displacement of [125I]-NDP-MSH from mouse melanocortin receptor 1 expressed in HEK293 cell mebranes incubated for 1 hr by automatic gamma counting method; type: cell-based; how it was run: as §2
T5 sequence (Q01727 whole entry): as the sequence (Q01727 whole entry, looked up) above

[25] = target: T5, Melanocyte-stimulating hormone receptor; experiment: Agonist activity at mouse melanocortin receptor 1 expressed in HEK293 cells assessed as stimulation of cAMP accumulation incubated for 2 hrs by cAMP Alpha-screen assay; type: functional, cell-based

| Structure (SMILES) | Ratio IC50 (Melanocortin receptor 4 [3]) | EC50 (Melanocortin receptor 5 [4]) [µM] | Ratio IC50 [5] | Ratio IC50 [7] | Activity (Melanocortin receptor 4 [11]) | Ratio IC50 [12] | Ratio IC50 [13] | EC50 (Melanocortin receptor 4 [14]) [µM] | EC50 (Melanocortin receptor 3 [15]) [µM] | Activity [16] [%] | Ratio IC50 [18] | Ratio IC50 (Melanocortin receptor 4 [19]) | Activity [1] [%] | IC50 (Melanocortin receptor 5 [10]) [µM] | further results |
| --- | --- | --- | --- | --- | --- | --- | --- | --- | --- | --- | --- | --- | --- | --- | --- |
| C[C@@H]1NC(=O)[C@H](CN)NC(=O)[C@H](Cc2ccccc2)NC(=O)[C@H](Cc2ccccc2)NC(=O)[C@H](CS)NC(=O)[C@@H]2CCCN2C(=O)[C@H]2CCCN2C(=O)[C@H](Cc2ccccc2)NC1=O (cyclo(PCFF[Dap]AF[dP])) | 2100 | > 100 | 6 | 15 | inactive | 5200 | – | – | – | – | – | – | 42 | > 100 | Kb (Melanocortin receptor 4 [2]): > 10 µM; Activity [6]: 29%; Kb (Melanocortin receptor 3 [8]): > 10 µM; Kb (Melanocortin receptor 4 [9]): > 10 µM |
| C[C@@H]1NC(=O)[C@H](CN)NC(=O)[C@H](Cc2ccccc2)NC(=O)[C@H](Cc2ccc(O)cc2)NC(=O)[C@H](CCCNC(=N)N)NC(=O)[C@@H]2CCCN2C(=O)[C@H]2CCCN2C(=O)[C@H](Cc2ccccc2)NC1=O (cyclo(RYF[Dap]AF[dP]P)) | 100 | > 100 | 4 | 9 | Active | 70 | 20 | > 100 | > 100 | 48 | – | – | – | – | – |

Continued, in another order:

| Ratio IC50 (Melanocortin receptor 4 [3]) | EC50 (Melanocortin receptor 5 [4]) [µM] | Ratio IC50 [5] | Ratio IC50 [7] | Activity (Melanocortin receptor 4 [11]) | Ratio IC50 [12] | Ratio IC50 [13] | EC50 (Melanocortin receptor 4 [14]) [µM] | EC50 (Melanocortin receptor 3 [15]) [µM] | Activity [16] [%] | Ratio IC50 [18] | Ratio IC50 (Melanocortin receptor 4 [19]) | Structure (SMILES) | Activity [1] [%] | IC50 (Melanocortin receptor 5 [10]) [µM] | further results |
| --- | --- | --- | --- | --- | --- | --- | --- | --- | --- | --- | --- | --- | --- | --- | --- |
| 400 | > 100 | 5 | 5 | inactive | 500 | 7 | > 100 | > 100 | 56 | – | – | C[C@@H]1NC(=O)[C@H](CN)NC(=O)[C@H](Cc2ccccc2)NC(=O)[C@H](Cc2ccccc2)NC(=O)[C@H](Cc2c[nH]cn2)NC(=O)[C@@H]2CCCN2C(=O)[C@H]2CCCN2C(=O)[C@H](Cc2ccccc2)NC1=O (cyclo(PHFF[Dap]AF[dP])) | – | – | – |
| – | > 100 | – | – | Active | – | – | – | > 100 | 23 | 2 | 3 | CC(C)[C@@H]1NC(=O)[C@H](CC(N)=O)NC(=O)[C@H](Cc2ccccc2)NC(=O)[C@H](Cc2ccccc2)NC(=O)[C@H](CCCNC(=N)N)NC(=O)[C@@H]2CCCN2C(=O)[C@H]2CCCN2C(=O)[C@H](Cc2ccccc2)NC1=O (cyclo(PRFFNVF[dP])) | 16 | – | Ratio IC50 [17]: 3; Ratio IC50 [20]: 2; Ratio IC50 [21]: 2 |
| – | – | – | – | Active | – | – | > 100 | > 100 | – | 100 | 2000 | C[C@@H]1NC(=O)[C@H](CC(N)=O)NC(=O)[C@H](Cc2ccccc2)NC(=O)[C@H](Cc2ccc(O)cc2)NC(=O)[C@H](CCCNC(=N)N)NC(=O)[C@@H]2CCCN2C(=O)[C@H]2CCCN2C(=O)[C@H](Cc2ccccc2)NC1=O (cyclo(PRYFNAF[dP])) | – | > 100 | inhibition [22]: 35%; IC50 (Melanocortin receptor 3 [23]): > 100 µM; IC50 [24]: > 100 µM; EC50 [25]: > 100 µM |
